From ChEMBL document CHEMBL3259664, “Optimization of an imidazopyridazine series of inhibitors of Plasmodium falciparum calcium-dependent protein kinase 1 (PfCDPK1)” (J Med Chem, 2014)

How the values were obtained:
[1] = Metabolic stability in mouse liver microsomes assessed as compound remaining measured at 30 mins; format: ADME; details: read-out: Stability
[2] = Metabolic stability in human liver microsomes assessed as compound remaining measured at […]; format: ADME; details: read-out: Stability
[3] = Lipophilicity, log D of the compound; format: physicochemical; details: octanol/water
[4] = Total plasma concentration in NMRI mouse infected with Plasmodium berghei ANKA at 50 mg/kg, po qd administered on day 1 to 3 post infection measured at 4 hrs post last dose; format: ADME, organism-based; set-up: dose 50 mg/kg, route oral
Outline: (§1)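 4-day Peters test in groups of 3 mice infected iv on day 0. Oral dosing was 50 mg/kg once daily at 4, 24, 48 and 72 h post-infection. The monohydrochloride salt was dissolved in 30:70 EtOH/Tween-80 and diluted 10-fold with water. Blood was sampled for total plasma compound levels.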

[5] = Total plasma concentration in NMRI mouse infected with Plasmodium berghei ANKA at 50 mg/kg, po qd administered on day 1 to 3 post infection measured at 1 hr post last dose; format: ADME, organism-based; set-up: dose 50 mg/kg, route oral; outline: as §1
Rattus norvegicus [6] = experiment: Volume of distribution in rat at […], iv and 21 mg/kg, po; format: ADME, organism-based; details: in vivo
[7] = Oral bioavailability in rat at 21 mg/kg; format: ADME, organism-based; details: in vivo
Rattus norvegicus [8] = experiment: Half life in rat at […], iv; format: ADME, organism-based; set-up: dose 4.5 mg/kg, route intravenous; details: in vivo

Row | SMILES | remaining at 0.5 h [1] | remaining [2] | logD [3] | further results
1 | CN1CCC(Nc2ccc3ncc(-c4ccc(Nc5cccc(C(F)(F)F)n5)cc4)n3n2)CC1 | 73% | 80% | 3.4 | 
2 | CN1CCC(Nc2ccc3ncc(-c4ccc(Nc5ncccc5F)nc4)n3n2)CC1 | 57% | 77% | 3.1 | 
3 | CN1CCC(Nc2ccc3ncc(-c4ccc(Nc5ncccc5F)cc4)n3n2)CC1 | 47% | 80% | 3.2 | concentration at 4 h [4]: 1460 ng/mL; concentration at 1 h [5]: 1660 ng/mL
4 | Fc1cccnc1Nc1ncc(-c2cnc3ccc(NC4CCNC4)nn23)cn1 (racemic) |  |  | 0.4 | 
5 | CN1CCN(CCNc2ccc3ncc(-c4cnc(Nc5ncccc5F)nc4)n3n2)CC1 |  |  | 1.6 | 
6 | Cc1ccc(F)c(Nc2ccc(-c3cnc4ccc(NC5CCN(C)CC5)nn34)cc2)n1 | 52% | 77% | 3.5 | 
7 | N[C@H]1CC[C@H](Nc2ccc3ncc(-c4ccc(Nc5ncc(Cl)cc5F)cc4)n3n2)CC1 | 57% | 77% | 3.1 | 
8 | N[C@H]1CC[C@H](Nc2ccc3ncc(-c4ccc(Nc5ncc(F)cc5F)cc4)n3n2)CC1 | 87% | 68% | 2 | 
9 | N[C@H]1CC[C@H](Nc2ccc3ncc(-c4cnc(Nc5ncc(C(F)(F)F)cc5F)nc4)n3n2)CC1 | 93% | 69% | 1.6 | 
10 | Fc1cccnc1Nc1ncc(-c2cnc3ccc(NCCN4CCOCC4)nn23)cn1 |  |  | 2.9 | 
11 | Cc1ccc(Nc2ncc(-c3cnc4ccc(N[C@H]5CC[C@H](N)CC5)nn34)cn2)nc1 | 100% | 92% | 1.1 | 
12 | Cc1ccc2ncc(-c3cnc(Nc4ncccc4F)nc3)n2n1 |  |  | 2.5 | 
13 | CN1CCC(Nc2ccc3ncc(-c4ccc(Nc5ncc(F)cc5F)cc4)n3n2)CC1 | 58% | 78% | 3.7 | 
14 | CN1CCC(Nc2ccc3ncc(-c4cnc(Nc5ncccc5F)nc4)n3n2)C1 (racemic) |  |  | 1.5 | 
15 | Cc1ccc(F)c(Nc2ccc(-c3cnc4ccc(N[C@H]5CC[C@H](N)CC5)nn34)cc2)n1 | 90% | 83% | 2.2 | 
16 | CN1CCC(Nc2ccc3ncc(-c4ccc(Nc5ccc(C(F)(F)F)cn5)cc4)n3n2)CC1 | 85% | 81% | 3.7 | 
17 | CN1CCN(c2ccc3ncc(-c4cnc(Nc5ncccc5F)nc4)n3n2)CC1 |  |  | 2.2 | 

Row | SMILES | remaining at 0.5 h [1] | remaining [2] | logD [3] | further results
18 | CN1CCC(Cc2ccc3ncc(-c4cnc(Nc5ncccc5F)nc4)n3n2)CC1 |  |  | 1.3 | 
19 | Fc1cccnc1Nc1ccc(-c2cnc3ccc(N[C@H]4CC[C@H](N5CCCC5)CC4)nn23)cn1 | 88% | 71% | 2.8 | 
20 | Fc1cccnc1Nc1ccc(-c2cnc3ccc(N[C@H]4CC[C@H](N5CCCC5)CC4)nn23)cc1 | 82% | 60% | 3.3 | 
21 | CN1CCC(Oc2ccc3ncc(-c4cnc(Nc5ncccc5F)nc4)n3n2)C1 (racemic) |  |  | 1.5 | 
22 | CN1CCC(Nc2ccc3ncc(-c4ccc(Nc5ncccc5F)cc4)n3n2)CC1.Cl |  |  |  | Vd (Rattus norvegicus [6]): 8 L/kg; bioavailability [7]: 70%; t1/2 (Rattus norvegicus [8]): 4 h
23 | Fc1cccnc1Nc1ncc(-c2cnc3ccc(N[C@H]4CC[C@H](N5CCOCC5)CC4)nn23)cn1 |  |  | 3.2 | 
24 | N[C@H]1CC[C@H](Nc2ccc3ncc(-c4cnc(NCc5ccccn5)nc4)n3n2)CC1 | 95% | 95% | 0.4 | 
25 | N[C@H]1CC[C@H](Nc2ccc3ncc(-c4cnc(Nc5ccccc5)nc4)n3n2)CC1 | 92% | 89% | 1.6 | 
26 | CN1CCC(Nc2ccc3ncc(-c4cnc(Nc5ncccc5F)nc4)n3n2)CC1 | 85% | 98% | 1.4 | 
27 | Fc1cccnc1Nc1ncc(-c2cnc3ccc(N[C@H]4CC[C@H](N5CCCC5)CC4)nn23)cn1 |  |  | 1.9 | 
28 | CN1CCC(Nc2ccc3ncc(-c4ccc(Nc5ncc(Cl)cc5F)cc4)n3n2)CC1 | 61% | 86% | 3.7 | 
29 | N[C@H]1CC[C@H](Nc2ccc3ncc(-c4cnc(Nc5ccccn5)nc4)n3n2)CC1 | 93% | 99% | 1.1 | 
30 | Fc1cccnc1Nc1ncc(-c2cnc3ccc(N4CCNCC4)nn23)cn1 |  |  | 0.7 | 
31 | N[C@H]1CC[C@H](Nc2ccc3ncc(-c4cnc(Nc5ncccc5F)nc4)n3n2)CC1 | 85% | 93% | 0.2 | 
32 | Fc1cccnc1Nc1ncc(-c2cnc3ccc(NCCN4CCCC4)nn23)cn1 |  |  | 1.5 | 
33 | CN1CCC(Oc2ccc3ncc(-c4cnc(Nc5ncccc5F)nc4)n3n2)CC1 |  |  | 1.5 | 
